The values below come from ChEMBL document CHEMBL2346548, “Design, synthesis, and structure-activity relationship studies of tryptanthrins as antitubercular agents” (J Nat Prod, 2013).

A short description of series [1]: Aqueous solubility in PBS buffer at pH 7.4 by HPLC method. It is filed as physicochemical. To be noted: PBS buffer, read-out: solubility. Summed up: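 Compound at 200 μM final in 2% DMSO in PBS pH 7.4, shaken 24 h at room temperature; quantified by HPLC with photodiode array detection at 230 nm; duplicate, mean reported.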
Series [2] in a line: Permeability across apical to basolateral side in human Caco2 cells incubated for 1 hr at 37 degC by HPLC-MS/MS method. It is filed as ADME, cell-based. The following applies: Caco-2. An outline of the steps:
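TC7 (Caco-2 subclone) monolayer; 10 μM compound in 1% DMSO in HBSS-MES pH 6.5 on apical donor side, basolateral receiver pH 7.4; shaken 1 h at 37 °C; receiver sampled, HPLC-MS/MS; duplicate means.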

Series [3] deals with Mycobacterium tuberculosis. As to the kind of experiment: Antitubercular activity against non-replicating Mycobacterium tuberculosis H37Rv incubated for 10 days by LORA method. The following applies: 240 h. Format: functional. An outline of the steps: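 H37Rv carrying pFCA-luxAB was adapted to low oxygen by gradual self-depletion in a sealed, slowly stirred flask. It was then exposed to compounds for 10 days under anaerobic conditions. Cultures recovered for 28 h in ambient oxygen before n-decanal substrate was added and luminescence read. MIC was the lowest concentration giving a 90% reduction in luminescence versus untreated controls.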

The subject of the next series is Vero. Put plainly: Cytotoxicity against african green monkey Vero cells. It is filed as cell-based, Chlorocebus sabaeus. To be noted: Chlorocebus sabaeus, Vero; read-out: IC50.
Series [4] can be described thus: Permeability across basolateral to apical side in human Caco2 cells incubated for 1 hr at 37 degC by HPLC-MS/MS method. Format: ADME, cell-based. To be noted: Caco-2.
The test system of series [5] is Mycobacterium tuberculosis. As to the kind of experiment: Antitubercular activity against Mycobacterium tuberculosis H37Rv incubated at 37 degC for 14 days in presence of 40% human serum by microplate alamar blue assay. Format: functional. To be noted: 336 h. Summed up:
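This is the MABA run in 7H9 broth containing 40% human serum. Compounds were 2-fold serially diluted, and wells were inoculated with H37Rv at 2 × 10⁵ CFU/mL. Incubation was at 37 °C for 14 days, then Alamar Blue was added. MIC was the lowest concentration preventing the blue-to-pink colour change.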
On the technique in general: The colour change of resazurin is a common sign of viable cells or microbes.

The nature of series [6]: Solubility in simulated intestinal fluid at pH 7.6 by HPLC method. Format: physicochemical. An outline of the steps:
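Simulated intestinal fluid medium; each analogue 200 μM final in 2% DMSO, shaken 24 h at room temperature, then HPLC with photodiode array read at 230 nm; duplicate, means given.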

Series [7] relates to Mycobacterium tuberculosis. As to the kind of experiment: Antitubercular activity against Mycobacterium tuberculosis H37Rv incubated at 37 degC for 7 days by microplate alamar blue assay. It is filed as functional. To be noted: for MIC: Mycobacterium tuberculosis, H37Rv, 168 h. Summed up:
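Mtb H37Rv was grown in 7H9 broth with glycerol, Casitone, 10% OADC and 0.05% Tween 80 to OD600 0.4. Compounds were 2-fold serially diluted from DMSO stocks in 7H9, and wells were inoculated at 2 × 10⁵ CFU/mL. After 7 days at 37 °C, Alamar Blue was added and read after a further 24 h. MIC was the lowest concentration preventing the blue-to-pink change.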

Series [8] can be described thus: Solubility in simulated gastric fluid at pH 1.5 by HPLC method. Format: physicochemical. An outline of the steps: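 Compound at 200 μM final in 2% DMSO in simulated gastric fluid, shaken 24 h at room temperature; HPLC-photodiode array detection at 230 nm; duplicate means.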
Series [9] is described as follows: Metabolic stability in human liver microsomes assessed as parent compound remaining at 1 uM incubated for 1 hr by HPLC-MS/MS method. It is filed as ADME, Microsome. The following applies: read-out: Stability. An outline of the steps:
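Pooled mixed-gender human liver microsomes (0.3 mg/mL protein), 1 μM compound with NADP-regenerating system in phosphate buffer pH 7.4, 1 h at 37 °C; parent measured at start and end by HPLC-MS/MS; duplicate means.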

A short description of series [10]: Efflux ratio in human Caco2 cells incubated for 1 hr at 37 degC by HPLC-MS/MS method. It is filed as ADME, cell-based. The following applies: Caco-2.
For another series, the target named is CYP2C19 (Homo sapiens, UniProt P33261). Put plainly: Inhibition of human recombinant CYP2C19 at 10 uM incubated for 60 mins at 37 degC using 3-cyano-7-ethoxycoumarin substrate. To be noted: recombinant CYP2C19, probe 3-cyano-7-ethoxycoumarin. Format: ADME.
Sequence of CYP2C19 (P33261 whole entry): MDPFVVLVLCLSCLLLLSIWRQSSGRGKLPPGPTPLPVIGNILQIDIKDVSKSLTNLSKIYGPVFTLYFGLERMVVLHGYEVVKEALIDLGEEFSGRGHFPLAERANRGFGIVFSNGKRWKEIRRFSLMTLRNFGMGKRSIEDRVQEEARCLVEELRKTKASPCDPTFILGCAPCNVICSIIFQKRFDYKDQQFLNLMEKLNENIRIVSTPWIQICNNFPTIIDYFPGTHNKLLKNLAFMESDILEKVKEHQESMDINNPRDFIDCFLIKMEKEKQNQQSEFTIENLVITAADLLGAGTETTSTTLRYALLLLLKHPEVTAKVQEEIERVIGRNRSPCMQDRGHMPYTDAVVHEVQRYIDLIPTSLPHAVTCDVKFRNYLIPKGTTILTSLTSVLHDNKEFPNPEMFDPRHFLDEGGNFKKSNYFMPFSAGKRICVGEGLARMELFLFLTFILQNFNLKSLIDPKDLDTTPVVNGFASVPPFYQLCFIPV
Series [11] is described as follows: Protein binding in human plasma at 10 uM incubated for 8 hrs at 37 degC by equilibrium dialysis method. It is filed as ADME, cell-free. To be noted: read-out: PPB (converted). An outline of the steps: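 Equilibrium dialysis: 10 μM compound in 1% DMSO in human plasma vs 0.05 M phosphate buffer pH 7.5 across 12–14 K cutoff membrane, at least 8 h at 37 °C; HPLC-photodiode detection at 230 nm; duplicate means.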

Another series deals with CYP2C9 (Homo sapiens, UniProt P11712). Put plainly: Inhibition of human recombinant CYP2C9 at 10 uM incubated for 80 mins at 37 degC using 7-methoxy-4-trifluoromethylcoumarin substrate. To be noted: recombinant CYP2C9, probe 7-methoxy-4-trifluoromethylcoumarin. Format: ADME.
Sequence of CYP2C9 (P11712 whole entry): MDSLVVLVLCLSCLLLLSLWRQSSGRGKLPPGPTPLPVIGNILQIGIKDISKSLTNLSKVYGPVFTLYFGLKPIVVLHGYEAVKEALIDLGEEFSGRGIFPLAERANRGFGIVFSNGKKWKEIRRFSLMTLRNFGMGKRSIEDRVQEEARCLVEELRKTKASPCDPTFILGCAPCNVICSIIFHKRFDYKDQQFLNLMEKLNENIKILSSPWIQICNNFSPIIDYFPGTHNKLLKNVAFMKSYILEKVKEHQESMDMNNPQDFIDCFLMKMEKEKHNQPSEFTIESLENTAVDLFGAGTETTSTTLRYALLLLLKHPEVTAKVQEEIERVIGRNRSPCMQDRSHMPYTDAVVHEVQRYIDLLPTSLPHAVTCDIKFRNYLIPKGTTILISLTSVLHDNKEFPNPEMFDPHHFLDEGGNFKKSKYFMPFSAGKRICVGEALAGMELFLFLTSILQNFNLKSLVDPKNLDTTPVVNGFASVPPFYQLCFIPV
A further series has as its target CYP3A4 (Homo sapiens, UniProt P08684). Put plainly: Inhibition of human recombinant CYP3A4 at 10 uM incubated for 30 mins at 37 degC using 7-benzyloxy-4-(trifluoromethyl)coumarin substrate. Format: ADME. The following applies: recombinant CYP3A4, probe 7-benzyloxy-4-(trifluoromethyl)coumarin.
The nature of series [12]: Distribution coefficient, log D of the compound between n-octanol and PBS buffer at pH 7.4 incubated for 1 hr by shake flask method. Format: physicochemical. An outline of the steps:
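Partition between n-octanol and PBS pH 7.4 after 1 h shaking at room temperature; phases analysed by HPLC with photodiode detection; logD = log10 of organic/aqueous amount.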

The solubility is the concentration that dissolves in the medium under given conditions. For orientation: Papp A→B means how fast a substance crosses the layer from the apical side. A word on the MIC90: it is an inhibitory concentration at the 90% level, which refers to growth in some studies and to a panel of isolates in others. Usually IC50 stands for the concentration needed to halve the response being measured. By Papp B→A is commonly meant the apparent permeability from the basolateral to the apical side of a cell layer. As usually defined, the MIC is the smallest concentration in the dilution series that meets the test's criterion for growth inhibition. Usually efflux ratio stands for the permeability from basolateral to apical divided by that in the opposite direction, in the common usage. In general, inhibition refers to how much of the control response was suppressed. Broadly, the logD is lipophilicity at a set pH, counting ionised and neutral species.

In brackets after ≈: the same amount, converted by molar mass.

Sequence of CYP3A4 (P08684 whole entry): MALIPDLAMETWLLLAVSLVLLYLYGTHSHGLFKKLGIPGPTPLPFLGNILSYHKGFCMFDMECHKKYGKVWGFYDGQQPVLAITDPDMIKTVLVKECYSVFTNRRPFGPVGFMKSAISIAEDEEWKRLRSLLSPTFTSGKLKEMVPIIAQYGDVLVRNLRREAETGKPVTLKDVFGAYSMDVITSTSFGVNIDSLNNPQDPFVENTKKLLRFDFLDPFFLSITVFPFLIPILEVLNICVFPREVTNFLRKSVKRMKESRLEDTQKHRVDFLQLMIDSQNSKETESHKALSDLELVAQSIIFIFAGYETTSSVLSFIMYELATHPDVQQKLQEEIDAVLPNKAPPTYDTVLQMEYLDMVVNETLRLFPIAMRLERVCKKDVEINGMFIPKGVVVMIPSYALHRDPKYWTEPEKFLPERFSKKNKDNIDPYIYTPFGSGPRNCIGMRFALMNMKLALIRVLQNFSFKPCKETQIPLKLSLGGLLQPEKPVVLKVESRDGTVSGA

`O=C1c2cc(F)ccc2-n2c1nc1ccccc1c2=O`: the solubility is 4.9 µM (≈ 1.3 µg/mL) in series [1], 18.8 µM (≈ 5.01 µg/mL) in series [6] and 8.5 µM (≈ 2.26 µg/mL) in series [8]. This compound also returned an apical-to-basolateral permeability (Papp A→B) at 1 h in [2] of 66.6 ×10⁻⁶ cm/s. For the same compound, in [3], the MIC90 is above 50 µg/mL. For the same compound, the IC50 in the series with Vero is above 50 µg/mL. This compound registered an apparent permeability from basolateral to apical (Papp B→A) at 1 h in [4] of 29.9 ×10⁻⁶ cm/s. Besides, the MIC in [5] was determined as 0.5 µg/mL; in series [7] it was 0.125 µg/mL (≈ 0.47 µM). Besides, the remaining at 1 h, 1 µM in series [9] stood at 46%. Further, in series [10], the efflux ratio at 1 h was above 1.

For `O=C1c2ccc(Cl)cc2-n2c1nc1ccccc1c2=O`, the inhibition at 1 h, 10 µM at CYP2C19 turned out to be 4%. In series [2], this compound displayed a Papp A→B at 1 h of 0.4 ×10⁻⁶ cm/s. Also, the fraction unbound at 8 h, 10 µM in [11] is 0.01. The MIC90 in series [3] was above 50 µg/mL. Further, the inhibition at 80 min, 10 µM on CYP2C9 was found to be 25%. Also, the inhibition at 0.5 h, 10 µM on CYP3A4 amounted to 7%. The half-inhibitory concentration (IC50) with Vero was above 50 µg/mL. Moreover, in series [4], the Papp B→A at 1 h amounted to 0.1 ×10⁻⁶ cm/s. For the same compound, the minimal inhibitory concentration (MIC) in series [5] came to 0.5 µg/mL; in series [7], 0.25 µg/mL (≈ 0.884 µM). In series [12], this compound registered a logD at 1 h of 2.45. The solubility in series [6] was 20.3 µM (≈ 5.74 µg/mL); in series [8], 71.9 µM (≈ 20.3 µg/mL). In series [7], this compound displayed an MBC90 of 0.5 µg/mL (≈ 1.77 µM). Moreover, the remaining at 1 h, 1 µM in series [9] is 27%.

Regarding `O=C1c2cc(Cl)ccc2-n2c1nc1ncccc1c2=O`, the inhibition at 1 h, 10 µM on CYP2C19 stood at 67%. The solubility in series [1] is 8 µM (≈ 2.27 µg/mL); in series [6], 18.9 µM (≈ 5.36 µg/mL); in [8] it was 6 µM (≈ 1.7 µg/mL). In addition, the Papp A→B at 1 h in series [2] came to 73.8 ×10⁻⁶ cm/s. Moreover, the fraction unbound at 8 h, 10 µM in series [11] was 0.051. In series [3], this compound gave an MIC90 of 1.4 µg/mL (≈ 4.94 µM). Also, the inhibition at 80 min, 10 µM at CYP2C9 worked out at 54%. At CYP3A4, the inhibition at 0.5 h, 10 µM was found to be 62%. For the same compound, the IC50 in the series on Vero amounted to 5.4 µg/mL (≈ 19 µM). For the same compound, the Papp B→A at 1 h in series [4] came out at 44 ×10⁻⁶ cm/s. Also, the MIC in series [5] was determined as 0.125 µg/mL; in [7], 0.125 µg/mL (≈ 0.441 µM). For the same compound, the logD at 1 h in [12] stood at 1.77. The same compound had an MBC90 in series [7] of 0.25 µg/mL (≈ 0.881 µM). Further, the remaining at 1 h, 1 µM in series [9] amounted to 96%. Besides, the efflux ratio at 1 h in series [10] is above 1.

As for `O=C1c2cc(Br)ccc2-n2c1nc1ccncc1c2=O`, the inhibition at 1 h, 10 µM at CYP2C19 is 16%. Further, the solubility in series [1] is 35.4 µM (≈ 11.6 µg/mL); in series [6] it was 34.4 µM (≈ 11.3 µg/mL); in series [8] it was 45 µM (≈ 14.8 µg/mL). Besides, the MIC90 in series [3] is above 50 µg/mL. For the same compound, the inhibition at 80 min, 10 µM on CYP2C9 is 10%. Further, the inhibition at 0.5 h, 10 µM at CYP3A4 was determined as 14%. Also, the IC50 with Vero is above 50 µg/mL. Besides, the MIC in series [5] was 0.5 µg/mL; in [7], 1 µg/mL (≈ 3.05 µM). Besides, the log distribution coefficient (logD) at 1 h in series [12] was determined as 1.6. This compound also yielded an MBC90 in series [7] of 0.25 µg/mL (≈ 0.762 µM). Also, the remaining at 1 h, 1 µM in series [9] turned out to be 96%.

With `O=C1c2cc(OC(F)(F)F)ccc2-n2c1nc1ccccc1c2=O`, the solubility in [1] is 1 µM (≈ 0.332 µg/mL); in series [6] it was 31.3 µM (≈ 10.4 µg/mL); in series [8], 1.5 µM (≈ 0.498 µg/mL). In [2], this compound registered a Papp A→B at 1 h of 22 ×10⁻⁶ cm/s. The MIC90 in [3] is above 50 µg/mL. For the same compound, the IC50 in the series on Vero is above 50 µg/mL. The Papp B→A at 1 h in [4] was found to be 5.8 ×10⁻⁶ cm/s. In addition, the MIC in series [5] is 0.5 µg/mL; in series [7], 0.125 µg/mL (≈ 0.376 µM). Moreover, the remaining at 1 h, 1 µM in series [9] stood at 59%. In addition, the efflux ratio at 1 h in series [10] is above 1.

As for `O=C1c2cc(Cl)ccc2-n2c1nc1ccc(F)cc1c2=O`, the Papp A→B at 1 h in [2] was found to be 2.2 ×10⁻⁶ cm/s. The same compound returned an MIC90 in series [3] above 50 µg/mL. In the series on Vero, the IC50 is 23.5 µg/mL (≈ 78.2 µM). In series [4], this compound yielded a basolateral-to-apical permeability (Papp B→A) at 1 h of 2.1 ×10⁻⁶ cm/s. Besides, the MIC was 0.312 µg/mL in series [5] and 0.156 µg/mL (≈ 0.519 µM) in [7]. Also, in [6], the solubility is 29.8 µM (≈ 8.96 µg/mL). Further, the remaining at 1 h, 1 µM in [9] was found to be 63%.
